From ChEMBL document CHEMBL1926572, “Synthesis and evaluation of the substrate activity of C-6 substituted purine ribosides with E. coli purine nucleoside phosphorylase: palladium mediated cross-coupling of organozinc halides with 6-chloropurine nucleosides” (Eur J Med Chem, 2012) come the findings set out here.

Molecules are shown by their SMILES. The source made the active and inactive calls. The calls are words filed in the database; no cut-off is given here. Bounds are passed on as bounds.

For one data set, the system named is Escherichia coli. The data set can be described thus: Activity of Escherichia coli PNP assessed per mg of protein at 100 uM by UV spectrometric analysis. Summed up:
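Samples taken at several times; substrate and product resolved by C-18 HPLC (5–50% acetonitrile gradient, NH₄H₂PO₄ pH 4.5) with UV detection. Rate in nmoles/mg/h; mean of at least 2 measurements.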

For the next data set, the system named is CCRF-CEM. Description: Cytotoxicity against human CCRF-CEM cells after 72 hrs by coulter counting. It is filed as functional, cell-based.
Another data set relates to SNB-7. Description: Cytotoxicity against human SNB7 cells assessed as cell viability after 72 hrs by sulforhodamine B assay. It is filed as functional, cell-based. Particulars: SNB-7, 72 h. The procedure, abridged:
(§1)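 Cells plated and kept at 37 °C with a range of compound concentrations for 72 h of continuous exposure; viability by sulforhodamine B staining, absorbance at 570 nm; concentration inhibiting growth by 50% determined from a single experiment.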

The subject of another data set is DLD-1. The data set can be described thus: Cytotoxicity against human DLD1 cells assessed as cell viability after 72 hrs by sulforhodamine B assay. It is filed as functional, cell-based. As to conditions: DLD-1, 72 h. Summed up: as §1
The next data set relates to ZR-75-1. Description: Cytotoxicity against human ZR-75-1 cells assessed as cell viability after 72 hrs by sulforhodamine B assay. It is filed as functional, cell-based. As to conditions: ZR-75-1, 72 h. The procedure, abridged: as §1
The test system of data set [1] is NCI-H23. Description: Cytotoxicity against human NCI-H23 cells assessed as cell viability after 72 hrs by sulforhodamine B assay. It is filed as functional, cell-based. Particulars: NCI-H23, 72 h. Summed up: as §1
A further data set relates to LOX IMVI. The data set can be described thus: Cytotoxicity against human LOXIMVI cells assessed as cell viability after 72 hrs by sulforhodamine B assay. It is filed as functional, cell-based. Summed up:
as §1

The subject of the next data set is PC-3. Description: Cytotoxicity against human PC3 cells assessed as cell viability after 72 hrs by sulforhodamine B assay. The data set is classed as functional, cell-based. Particulars: PC-3, 72 h. Summed up: as §1
Another data set relates to CAKI-1. Description: Cytotoxicity against human Caki1 cells assessed as cell viability after 72 hrs by sulforhodamine B assay. As to conditions: CAKI-1, 72 h. The data set is classed as functional, cell-based. Summed up: as §1
The test system of data set [2] is NCI-H23. The data set can be described thus: Antitumor activity against human NCI-H23 cells xenografted in nude mouse assessed as tumor growth inhibition at 33 to 75 mg/kg, ip qd for 9 consecutive days. The data set is classed as functional, organism-based. The procedure, abridged: (§2)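 NCI-H23 tumors grown on the flanks of nude mice; once tumors were about 200 mg, animals received 33, 50 or 75 mg/kg ip daily for 9 consecutive days; tumor growth and body weight followed.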

Data set [3] concerns Mus musculus. Description: Toxicity in nude mouse xenografted with human NCI-H23 cells assessed as decrease in body weight at 75 mg/kg, ip qd for 9 consecutive days. It is filed as organism-based. The arrangement: dose 75 mg/kg, route intraperitoneal; scale not given: the % may be the effect or the level left. As to conditions: in vivo. The procedure, abridged:
as §2

Data set [4] concerns NCI-H23. The data set can be described thus: Antitumor activity against human NCI-H23 cells xenografted in nude mouse assessed as tumor growth inhibition at maximum tolerated dose, ip qd for 9 consecutive days. It is filed as functional, organism-based. The procedure, abridged: as §2
Data set [5] deals with Mus musculus. Description: Toxicity in nude mouse xenografted with human NCI-H23 cells assessed as mortality at 75 mg/kg, ip qd for 9 consecutive days. The data set is classed as organism-based. Details: dose 75 mg/kg, route intraperitoneal. Particulars: in vivo. The procedure, abridged: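 NCI-H23 tumours grown subcutaneously on the flanks of nude mice. Dosing began once tumours reached about 200 mg: 33, 50 or 75 mg/kg given ip once daily for 9 consecutive days. Tumour growth, deaths and body-weight loss were recorded.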

In turn, `CCc1ncnc2c1ncn2[C@@H]1O[C@H](CO)[C@@H](O)[C@H]1O` gave an Activity in the data set with Escherichia coli of 69000 nmol/h. This compound yielded an IC50 with CCRF-CEM of 0.72 µM.

On to `OC[C@H]1O[C@@H](n2cnc3c(C4CCCC4)ncnc32)[C@H](O)[C@@H]1O`, for which the Activity with Escherichia coli stood at 42000 nmol/h. The IC50 in the data set with CCRF-CEM turned out to be 16 µM.

`CCCCc1ncnc2c1ncn2[C@@H]1O[C@H](CO)[C@@H](O)[C@H]1O`: the Activity with Escherichia coli was found to be 86000 nmol/h. The compound further had an IC50 in the data set on CCRF-CEM of 49 µM.

`OC[C@H]1O[C@@H](n2cnc3c(C4CCC4)ncnc32)[C@H](O)[C@@H]1O` gave an Activity in the data set with Escherichia coli of 63000 nmol/h. The compound also gave an IC50 with CCRF-CEM of 7 µM.

As to `Cc1ncnc2c1ncn2[C@@H]1O[C@H](CO)[C@@H](O)[C@@H]1O`, in the data set with Escherichia coli, the Activity came out at 14 nmol/h. In the data set on CCRF-CEM, this compound had a concentration for half-maximal inhibition (IC50) of more than 130 µM.

For the compound `OC[C@H]1O[C@@H](n2cnc3c(-c4cccs4)ncnc32)[C@H](O)[C@@H]1O`, the Activity amounted to 9900 nmol/h in the data set with Escherichia coli and 14% with Mus musculus [3]. Besides, the IC50 came to 0.09 µM with CCRF-CEM; 10 µM in the data set with SNB-7; 0.9 µM with DLD-1; 0.3 µM in the data set on ZR-75-1; 0.6 µM in the data set on NCI-H23 [1]; 0.3 µM in the data set with LOX IMVI. The figures for the IC50 in the data set with PC-3 and in the data set with CAKI-1 were 0.9 µM and 30 µM, respectively. The “growth inhibition (GI)” value in the data set with NCI-H23 [2] and in the data set with NCI-H23 [4] was “inactive” in each case.

As for `OC[C@H]1O[C@@H](n2cnc3c(-c4ccccc4)ncnc32)[C@H](O)[C@@H]1O`, in the data set with Escherichia coli, the Activity stood at 21000 nmol/h. The IC50 in the data set with CCRF-CEM amounted to 0.62 µM; in the data set with SNB-7, 31 µM; in the data set with DLD-1, 6 µM; in the data set on ZR-75-1, 1.2 µM; in the data set with NCI-H23 [1], 1.2 µM; in the data set with LOX IMVI, 6.2 µM. Also, the IC50 in the data set with PC-3 stood at 1.2 µM; in the data set on CAKI-1, 31 µM.

In turn, `Cc1ncnc2c1ncn2[C@@H]1O[C@H](CO)[C@@H](O)[C@H]1O` came in with an Activity with Escherichia coli of 84000 nmol/h. Also, the IC50 in the data set on CCRF-CEM was 0.02 µM.

`OC[C@H]1O[C@@H](n2cnc3c(C4CC4)ncnc32)[C@H](O)[C@@H]1O`: the figures for the Activity in the data set on Escherichia coli and in the data set on Mus musculus [5] were 51000 nmol/h and “Toxic”, respectively. For the same compound, the IC50 in the data set with CCRF-CEM is 1 µM; with SNB-7 it was 33 µM; in the data set with DLD-1, 170 µM; in the data set with ZR-75-1, 23 µM; in the data set on NCI-H23 [1] it was 1 µM; in the data set with LOX IMVI, more than 200 µM. For the same compound, the IC50 in the data set on PC-3 is 67 µM; in the data set with CAKI-1 it was more than 200 µM. Besides, the “growth inhibition (GI)” value in the data set with NCI-H23 [2] and in the data set with NCI-H23 [4] was “inactive” in each case.

In the case of `Cc1ncnc2c1ncn2[C@H]1C[C@H](O)[C@@H](CO)O1`, in the data set with Escherichia coli, the Activity turned out to be 461000 nmol/h.

The compound `CCCc1ncnc2c1ncn2[C@@H]1O[C@H](CO)[C@@H](O)[C@H]1O` showed an Activity in the data set on Escherichia coli of 72000 nmol/h. For the same compound, 6.8 µM corresponded to half-maximal inhibition with CCRF-CEM (IC50).

As for `CC(C)Cc1ncnc2c1ncn2[C@@H]1O[C@H](CO)[C@@H](O)[C@H]1O`, in the data set with Escherichia coli, the Activity is 79000 nmol/h. The compound also yielded a half-inhibitory concentration (IC50) in the data set with CCRF-CEM of more than 130 µM.

On to `Nc1nc(F)nc2c1ncn2[C@@H]1O[C@H](CO)[C@@H](O)[C@@H]1O`, for which the Activity with Escherichia coli was 1300 nmol/h.

In the data set on Escherichia coli, `Nc1ncnc2c1ncn2[C@@H]1O[C@H](CO)[C@@H](O)[C@H]1O` had an Activity of 398000 nmol/h.
